Compounds with a hit are over-represented: about 11% of the library has one in this group of screens.
mHtt clearance = mutant huntingtin protein clearance; actives 0.42% (n = 47,000); HeLa Exon1htt(103Q)mCFP, aggregate imaging; zero = plate's median compound well; inhibition, % at 1.5 µM; AID 853;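 active = inhibition of aggregate fluorescence above about 70%, also judged a hit by eye on the cell image, limit read from the data, passing the limit was not always enough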;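 note: cells exposed to compound for three days before fixation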
SF-1 act = activators of human nuclear receptor SF-1; CHO-K1 Gal4-SF-1 LBD luciferase reporter; % increase over DMSO SF-1-specific signal; activation, % at 10 µM; actives 1.9% (n = 65,000); AID 522;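 active = activation above the mean activation of all tested compounds plus 3 SD, cut at about 50% in these data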
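Test system: CHO-K1 cells co-transfected with Gal4 DBD–human SF-1 LBD, 5xGal4 luciferase reporter. Quantity: 4,000 cells per well. Compound: 10 µM only. Incubation: compound added 1 h post-seeding, 20 h exposure at 37 °C, 5% CO2. Detection: SteadyLite luciferase luminescence. Replication: one test per compound.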
M1 antag = antagonists of rat M1 muscarinic receptor. CHO-M1 cells, Fluo-4 calcium, ACh EC80 antagonist mode; stronger effect = lower value. AID 628. actives 3.4% (n = 64,000). B-score at 10 µM;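 active = calcium fluorescence response, raw or row-and-column corrected B-score, differing from the plate sample mean either way at a set confidence level, mostly lower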
Target sequence (P08482 whole entry, looked up): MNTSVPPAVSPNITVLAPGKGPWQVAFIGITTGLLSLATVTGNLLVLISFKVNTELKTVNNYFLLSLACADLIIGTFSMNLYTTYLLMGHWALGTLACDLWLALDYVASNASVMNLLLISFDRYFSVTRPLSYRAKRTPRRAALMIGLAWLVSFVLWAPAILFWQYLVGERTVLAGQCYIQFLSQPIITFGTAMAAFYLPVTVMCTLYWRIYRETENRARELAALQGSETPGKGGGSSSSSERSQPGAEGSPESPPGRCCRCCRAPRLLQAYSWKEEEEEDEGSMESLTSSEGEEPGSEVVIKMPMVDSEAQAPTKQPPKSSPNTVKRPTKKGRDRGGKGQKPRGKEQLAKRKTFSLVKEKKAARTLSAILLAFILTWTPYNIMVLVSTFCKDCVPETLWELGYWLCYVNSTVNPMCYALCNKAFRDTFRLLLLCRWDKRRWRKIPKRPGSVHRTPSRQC
M1 agonist = activates the M1 muscarinic receptor; B-score at 10 µM; actives 3% (n = 64,000); CHO-M1 cells, Fluo-4 calcium fluorescence, agonist mode; stronger effect = higher value; AID 626;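 active = fluorescence rise, raw or as B-score row- and column-corrected plate score, outside the 99.7% band of its plate's samples, either direction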
RORA act = activators of human nuclear receptor RORA | P35398 | CHO-K1 Gal4-RORA LBD luciferase reporter, luminescence; percent increase over mock-subtracted basal signal | activation, % at 10 µM | actives 1.5% (n = 65,000) | AID 560;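 active = activation above the mean of all tested compounds plus 3 SD, cut at about 49% in these data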;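 note: 0% = DMSO-treated RORA cells and 100% = added signal equal to DMSO minus mock-transfected cells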
D1 mod = allosterically modulates the human D1 dopamine receptor. P21728. HEK293 D1, CRE-luciferase, dopamine EC30 potentiation; actives deviate in either direction. B-score at 10 µM. actives 5.9% (n = 58,000). AID 641;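 active = luminescence count or its row- and column-corrected plate score outside the 99.7% band of the plate's sample wells, on either side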
D1 mod confirm = D1 receptor (human) allosteric modulation, confirmed; HEK293 D1 CRE-luciferase, dopamine EC30 potentiation; stronger effect = higher value; actives 88% (n = 2,200); shares compounds with D1 mod; luminescence at 10 µM;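 active = luminescence in either of two replicates above the same-plate mean plus 3 SD of the low-dose dopamine control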
D1 no dopamine = secondary test of D1 modulators: activity without dopamine | AID 646 | actives 0.8% (n = 1,900) | luminescence at 10 µM | shares compounds with D1 mod | HEK293 D1 CRE-luciferase, luminescence, no dopamine; stronger effect = higher value; in the data active = luminescence above about 3900
Isoprot counter = counter-screen for D1 modulators: isoproterenol response in HEK293 cells | calls only at 10 µM | AID 647 | actives 63% (n = 2,200) | HEK293 D1 CRE-luciferase, isoproterenol EC30 counter-screen | shares compounds with D1 mod;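 active = luminescence in either replicate above plate mean of wells with a partly effective reference agonist dose plus 3 SD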;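 note: isoproterenol raises cAMP through native beta-adrenoceptor Gs so signal bypasses D1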
The depositor's hits bear a star; i = inactive; nt = not tested or not shown; + = active, no number.

SMILES | mHtt clearance | SF-1 act | M1 antag | M1 agonist | RORA act | D1 mod | D1 mod confirm | D1 no dopamine | Isoprot counter
COCCCNS(=O)(=O)c1ccc2c(c1)CCN2C(C)=O | nt | 13.6 | -0.359 | -0.846 | -0.6 | -0.165 | nt | nt | nt
Cn1ccnc1SCC(=O)Nc1ccccc1 | -4.4 | nt | nt | nt | nt | nt | nt | nt | nt
O=C(CSc1nnc(COc2ccc(F)cc2)o1)N1c2ccccc2CCc2ccccc21 | nt | -12.4 | -0.731 | 1.39 | 18.3 | 4.01* | 13460* | 1676 | i
Cc1cc(C)n(-c2nc(-c3ccc(Cl)cc3)cs2)n1 | 59.1 | nt | nt | nt | nt | nt | nt | nt | nt
COc1ccc(CN2CCN(S(=O)(=O)c3ccccc3)CC2)c(OC)c1 | 6.0 | 5.4 | 0.193 | -1.49 | -8.4 | 4.44* | 6876* | 1608 | i
N#CCCN1CCN(S(=O)(=O)c2ccc(S(=O)(=O)N3CCCCCC3)cc2)CC1 | nt | -9.0 | -0.0937 | -0.424 | 12.4 | -0.00261 | nt | nt | nt
O=C(CN(C(=O)CSc1nnc(COc2ccccc2)o1)c1ccc(F)cc1)NC1CCCCC1 | -11.0 | 0.7 | 0.458 | 0.102 | 8.7 | 3.2* | 5428 | 1512 | i
COc1ccc(OC)c(C2C(C(C)=O)=C(O)C(=O)N2CCC(=O)O)c1 (configuration not stated) | -5.2 | -4.6 | -0.00389 | 0.428 | -16.1 | 2.67* | 4144 | 1648 | i
O=C1N2CCCc3cccc(c32)C12Nc1ccccc1S2 (configuration not stated) | -62.1 | 31.1 | 0.141 | -0.0155 | 0.8 | 0.308 | nt | nt | nt
COc1cc2c(cc1OC)C(C)N(C(=O)c1cc3n(n1)C(C(F)(F)F)CC(c1ccco1)N3)CC2 (configuration not stated) | -21.2 | 3.3 | -0.097 | -0.2 | 13.1 | 5.98* | 12888* | 1708 | +
CCOC(=O)c1c(C)nn(Cc2cccc(Cl)c2)c1N | -26.9 | 0.9 | -0.379 | -0.602 | 6.6 | 1.78 | nt | nt | nt
CC1CCCN(c2nc3c(c(=O)[nH]c(=O)n3C)n2Cc2ccccc2Cl)C1 (configuration not stated) | nt | -6.2 | 0.0886 | 1.1 | 0.8 | 4.53* | 12012* | nt | +
Cc1ccc(NCc2cccnc2)cc1 | -46.8 | nt | nt | nt | nt | nt | nt | nt | nt
Cn1c(=O)n(C)c2cc(S(=O)(=O)NCc3ccco3)ccc21 | nt | -5.6 | -0.738 | 0.272 | -16.1 | 2.38* | 5820 | 1724 | i
O=c1c2ccccc2nc(SCc2cn3ccsc3n2)n1-c1ccc(F)cc1 | 6.5 | 5.8 | 0.715 | -0.485 | -16.9 | 8.25* | 10696* | 1584 | +
Cc1ccc(NC(=O)C2CCN(S(=O)(=O)c3cccc4cccnc34)CC2)nc1 | 47.5 | 15.2 | 0.411 | 0.678 | 6.4 | 0.522 | nt | nt | nt
CCn1cc(C(=O)OCc2ccc(F)cc2)c(=O)c2ccc(C)nc21 | 8.0 | 14.6 | -0.0316 | -0.34 | 38.6 | 9.86* | 10188* | 1412 | +
COC(=O)c1cc(OC)c(OC)cc1N=CC1=C(O)CC(C)(C)CC1=O | nt | 8.7 | -0.0209 | 0.546 | -9.9 | 4.1* | 9648* | 1564 | +
O=S(=O)(c1cccs1)N1CN(Cc2cccs2)c2nc3ccccc3nc21 | 21.1 | 21.7 | -0.321 | 0.0677 | -9.0 | 3.82* | 15624* | 1724 | +
COc1ccc(C(=O)Nc2ccc(N3CCCC3)cc2)cc1 | -39.4 | nt | nt | nt | nt | nt | nt | nt | nt
CN(c1ncc(C(F)(F)F)cc1Cl)n1cc(C(N)=O)c2ccccc2c1=O | 4.0 | nt | nt | nt | nt | nt | nt | nt | nt
NC(=O)C1(N2CCCCC2)CCN(S(=O)(=O)c2cc(Cl)ccc2Cl)CC1 | nt | 8.6 | -0.978 | -0.796 | -10.6 | 1.3 | nt | nt | nt
COc1cc2c(cc1OC)-c1cc(NCc3ccccn3)nc(=O)n1CC2 | -0.2 | -6.0 | -0.218 | -1.03 | -5.2 | 5.2* | 10588* | 1816 | +
CCCCCC(=O)N1CC2(CC)CN(C(=O)CCCCC)CC(CC)(C1)C2=O | nt | -6.7 | 0.292 | 0.882 | -18.2 | -0.128 | nt | nt | nt
O=[N+]([O-])c1cc(-c2cnc3ccccc3n2)ccc1Oc1ccc(F)cc1 | 18.6 | nt | nt | nt | nt | nt | nt | nt | nt
SMILES | mHtt clearance | SF-1 act | M1 antag | M1 agonist | RORA act | D1 mod | D1 mod confirm | D1 no dopamine | Isoprot counter
Cc1cc(C)n(C(=O)c2cccc(S(=O)(=O)N3CCCC3)c2)n1 | nt | -3.1 | -0.17 | 0.0155 | -13.0 | 2.73 | nt | nt | nt
COCCCNc1oc(-c2ccccc2F)nc1C#N | -2.9 | 57.4* | 0.000983 | 0.00462 | 38.9 | 5.83* | 11980* | 1596 | +
COc1ccc(S(=O)(=O)N(CCCN2CCCC2=O)Cc2cc3cc(C)c(C)cc3[nH]c2=O)cc1 | -30.1 | -3.6 | -0.866 | 0.922 | 6.5 | 1.92 | nt | nt | nt
CCC1CCc2c(sc3ncnc(N4CCOCC4)c23)C1 (configuration not stated) | -42.6 | -9.4 | -0.233 | 0.96 | 2.8 | 17.1* | 15132* | 1584 | +
O=C(Nc1cnc2ccccc2c1)N1CCOCC1 | nt | 33.1 | 0.278 | -0.466 | 26.0 | -0.276 | nt | nt | nt
CCSc1nc(N)c2c3c(sc2n1)CN(C)CC3 | nt | 12.6 | -2.24 | -0.935 | 8.7 | nt | nt | nt | nt
COc1cc(C2=NOC(C(=O)NCc3cccs3)C2)cc(OC)c1OC (configuration not stated) | 13.5 | nt | nt | nt | nt | nt | nt | nt | nt
Cc1noc(C)c1S(=O)(=O)Nc1ccc(C(=O)N2CCc3ccccc3C2)cc1 | nt | -0.2 | -0.0128 | -0.407 | -14.7 | -0.453 | nt | nt | nt
CCCCCOc1ccc(NC(=O)C(=O)NCCC2=CCCCC2)cc1 | 32.3 | nt | nt | nt | nt | nt | nt | nt | nt
Cc1csc2nc(CNC(=O)C3CC=CCC3C(=O)O)cn12 (configuration not stated) | -49.6 | 30.2 | -0.204 | 0.974 | 7.9 | -0.0182 | nt | nt | nt
COc1cccc(C(=O)OCCN2C(=O)c3ccccc3C2=O)c1OC | nt | 14.6 | 0.592 | -0.818 | 12.5 | 3.14* | 5788* | 1588 | +
CCOC(=O)C1CCCN(C(=O)CNC(=O)Cn2ccc3ccccc3c2=O)C1 (configuration not stated) | nt | 8.9 | 0.927 | 0.454 | -20.7 | 0.362 | nt | nt | nt
C=CCSc1nc(N)c(C#N)c(-c2ccc(C)cc2)c1C#N | -8.0 | -12.7 | 0.055 | -0.172 | -18.5 | 3.15* | 4628 | 1776 | i
